An excerpt weighted towards active compounds, which were near 3.5% of everything screened.
PRMT1 inh: blocks human protein arginine methyltransferase 1. AID 652257. Q99873. recombinant PRMT1, activity-based probe fluorescence polarization. inhibition, % at 2.79 µM. 370,000 tested, 1.3% active;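 active = inhibition above about 21% made by adding two undisclosed values, limit read from the data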
Target sequence (Q99873 whole entry, looked up): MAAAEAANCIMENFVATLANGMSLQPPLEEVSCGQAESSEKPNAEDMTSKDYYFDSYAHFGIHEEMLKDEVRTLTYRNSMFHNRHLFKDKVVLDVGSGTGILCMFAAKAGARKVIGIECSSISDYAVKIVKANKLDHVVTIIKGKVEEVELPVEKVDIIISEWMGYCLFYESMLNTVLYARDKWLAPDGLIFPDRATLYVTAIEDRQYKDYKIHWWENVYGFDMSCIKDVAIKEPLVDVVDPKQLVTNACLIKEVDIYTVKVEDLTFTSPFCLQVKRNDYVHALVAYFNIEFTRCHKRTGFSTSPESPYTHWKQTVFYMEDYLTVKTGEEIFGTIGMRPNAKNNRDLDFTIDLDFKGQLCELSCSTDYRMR
SIAE primary: blocks human sialic acid acetylesterase. Q9HAT2. 370,000 tested, 0.69% active. SIAE FP-Rh probe binding, fluorescence polarization. inhibition, % at 9.66 µM;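 active = inhibition above a cutoff: mean of compounds within the control limits plus 3 SD of those, cut at about 17% in these data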
HTRA1 inh: HTRA1 (human) protease inhibition; Q92743; recombinant HTRA1, FP-rhodamine activity-based probe, fluorescence polarization; AID 504803; inhibition, % at 5.96 µM; 340,000 tested, 0.5% active; in the data active = inhibition above about 36%
rCAG binder: molecules binding r(CAG) RNA repeats. inhibition, % at 3 µM. r(CAG) RNA repeat, TO-PRO-1 dye displacement fluorescence. AID 651821. 370,000 tested, 1.3% active;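 active = inhibition above the plate cutoff, the mean of all test compounds on that plate plus 3 SD, cut at about 35% in these data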;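 note: higher means more dye released from RNA so lower well fluorescence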
TCR CD3 inh: human TCR-CD3 binding inhibition; inhibition, % at 9.4 µM; TAMRA-labeled TCR probe fluorescence, biochemical; AID 651800; 360,000 tested, 0.37% active; in the data active = inhibition above about 19%;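 note: recombinant mutant TCR 2C K166C tagged with TAMRA read by polarization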
mABHD4 FP: inhibits mouse alpha/beta hydrolase domain 4; 370,000 tested, 0.54% active; Q8VD66; inhibition, % at 8.92 µM; purified mABHD4, FP-Rh probe fluorescence polarization;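 active = inhibition exceeding the mean over every tested compound plus 3 SD, cut at about 30% in these data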
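Material: mouse ABHD4 enzyme, wild type; Benchmarks: S159A mutant high control, sample median low control; Buffer or medium: HEPES pH 7.0, NaCl, Pluronic buffer; Signal: fluorescence polarization; Read-out: percent inhibition of probe binding, normalized to plate controls; Timing: pre-incubation 45 min, probe exposure 60 min, at 25 °C; Dosing: 8.92 µM, single dose.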
Numbers stand for hits; n = inactive; x = no result shown.

SMILES	PRMT1 inh	SIAE primary	HTRA1 inh	rCAG binder	TCR CD3 inh	mABHD4 FP
CC(=O)NC1C(=O)N=C(SC(C)C(=O)Nc2cccc(Cl)c2)NC1=O (stereo not drawn)	22	n	n	n	n	n
Cc1ccccc1-n1sc2cc(F)ccc2c1=O	88.4	n	n	n	n	n
CCCC(=O)N(C1CC(C)C(C#N)(C#N)C1(C#N)C#N)N(C)C (stereo not drawn)	21.8	n	n	n	n	n
Cc1cc2c(SCC(=O)Nc3cccc(O)c3)ncnc2s1	34	n	n	54	n	n
Cc1cccc(NC(=O)c2sc3nc4c(c(-c5cccs5)c3c2N)CN(C)CC4)c1	n	n	n	n	n	n
C[C@H](NC(=O)[C@@H]1CSC2c3ccccc3C(=O)N21)C(=O)NCCc1ccc(F)cc1 (stereo partly drawn)	25	n	n	n	n	n
O=C(O)c1ccc(-n2cccc2/C=C2/NC(=O)N(c3ccccc3)C2=O)cc1	n	n	n	n	24	n
Cc1ccc(C)c(S(=O)(=O)Nc2cc(SCC(=O)O)c(O)c3ccccc23)c1	x	x	44.6	x	x	x
Cc1ccc(NC(=O)CN2C(=O)N/C(=C/c3cc(C)n(-c4cccc(C(=O)O)c4)c3C)C2=O)cc1	25	n	n	71	n	n
Cc1cccc(N2C(=O)CC(Sc3nccc(C)n3)C2=O)c1 (stereo not drawn)	n	n	n	n	n	n
CCN(CC)C(=O)CSc1nnc(COc2ccc(OC)cc2)n1N	n	n	n	n	n	n
O=C(CSc1nnc(-c2ccccc2)n1-c1ccc(Cl)cc1)NN=Cc1c[nH]c2ccccc12	n	n	x	n	x	n
CCCN=C1N/C(=C\c2ccco2)C(=O)N1c1ccccc1	n	n	n	n	n	n
CCCCN1C(=O)N2Cc3ccccc3C2CS1(=O)=O (stereo not drawn)	n	n	x	n	x	n
COc1ccc(C(=O)Nc2ccccc2C(=O)O)cc1NC(=O)C(c1ccccc1)c1ccccc1	n	n	n	82	n	n
COc1cccc(/C=C2\Sc3ccc(C(=O)NCc4cccnc4)cc3N(C)C2=O)c1	n	n	n	n	n	n
CCCCC(=O)Nc1nnc(S(=O)(=O)N(CC)c2ccc(OC)cc2)s1	n	n	n	n	n	n
COc1ccc(/C=C2\Oc3cc(OCC(=O)N4CC(O)C[C@H]4C(=O)O)ccc3C2=O)c(OC)c1OC (stereo partly drawn)	n	n	n	n	n	n
O=c1c2ccccc2sn1-c1ccccc1	95.0	n	n	n	n	n
C/C=C/C(=O)N1CCC(C(=O)NCC2COc3ccccc3O2)CC1 (stereo not drawn)	n	n	x	n	x	n
CCOC(=O)C1=C(C)N=c2sc(=Cc3cc(Cl)c(OCC(=O)O)c(OC)c3)c(=O)n2C1c1ccccc1Cl (stereo not drawn)	n	n	x	n	n	n
Cc1ccccc1C(=O)Nc1ccc(-c2nc3ccc(C(=O)c4ccccc4)cc3[nH]2)cc1	n	n	n	n	67	n
COc1cc(/C=C2/C(=O)NN(c3ccc(Cl)cc3)C2=O)ccc1OC(=O)c1ccco1	n	n	n	76	n	n
CCCC(=O)N1CCC[C@]2(CC[C@@H](CCC(=O)OCC)O2)C1	n	n	x	n	x	n
O=c1c2cc(F)ccc2sn1-c1ccccc1	89.0	n	n	n	n	n
SMILES	PRMT1 inh	SIAE primary	HTRA1 inh	rCAG binder	TCR CD3 inh	mABHD4 FP
N#CC1(C#N)CC(C=O)=C(N)C1(C#N)CC(=O)c1ccc(F)cc1 (stereo not drawn)	23.8	n	n	n	n	n
CCOc1cc(/C=C(/C#N)c2nc3ccccc3[nH]2)ccc1Oc1ccc([N+](=O)[O-])cn1	n	n	n	n	n	n
COc1ccccc1[C@@H]1C(c2cccc(C)c2)=NN(c2ccc(Br)cc2)[C@H]1C(=O)N1CCOC1=O	n	n	n	n	n	n
CCCCCCCCN1C(=O)[C@@H](CC(=O)NCc2cccc3ccccc23)C[C@@]2(C(=O)OC)C1=C[C@H](COCc1ccccc1)O[C@@H]2C	n	n	x	n	x	n
O=C1c2ccccc2C(=O)N1Nc1ccccc1	n	n	n	n	n	n
Cc1ccc(-n2cnc3scc(-c4cccs4)c3c2=O)cc1	n	n	n	n	n	n
O=C(O)c1cc(O)c2c(c1)C(=O)c1cccc(O)c1C2=O	32	n	n	n	n	98
O=C(CSc1cccc[n+]1[O-])Nc1cc2c(cc1Cl)C(=O)c1ccccc1C2=O	23	n	n	n	n	n
COc1cc2oc3ccccc3c(=O)c2cc1OC	x	x	n	x	x	x
COC(=O)[C@@]1(Cc2ccc(F)cc2)[C@H]2c3cc(C(=O)N4CCCC4)n(Cc4ccc(C(F)(F)F)nc4)c3C[C@H]2CN1C(=O)c1ccccc1	n	17	x	n	n	n
CCn1c(/C=N/Nc2ccc(C(=O)O)cc2)nc2ccccc21	n	n	n	n	n	n
O=C(Nc1ccc(Br)cc1)c1cccc(S(=O)(=O)Nc2cnc3ccccc3c2)c1	n	n	n	80	n	n
COc1ccc(CNc2cccc3[nH]c(C(F)(F)F)nc23)cc1	n	n	n	42	n	n
Nc1ccn([C@@H]2O[C@H](C(=O)N[C@H](Cc3ccccc3)C(=O)Nc3ccc4scnc4c3)[C@@H](O)[C@H]2O)c(=O)n1	21	n	x	n	n	n
Cc1ccc(C)c(C(=O)COc2ccc(C)nc2[N+](=O)[O-])c1	21	n	n	n	n	n
O=C(Nc1sc2c(c1C(=O)O)CCCC2)c1cccc(Cl)c1	n	n	n	84.4	n	n
COc1ccc(NC(=O)CSc2ncnc3sc(C)cc23)cc1	n	n	n	n	n	n
COc1ccccc1OC(=O)CCc1nc2ccccc2s1	22	n	n	n	n	n
CCCC(=O)OC12CCCN(C1)/C(=C/c1ccccc1)C2 (stereo not drawn)	n	n	x	n	x	n
COC(=O)Nc1nc2c(C)cccc2s1	n	n	n	n	n	n
COc1ccc(CN2C[C@]3(C=C4CCCCC4n4c(=O)n(-c5ccccc5)c(=O)n43)N(C(=O)OCc3ccccc3)C2=NC(=O)c2ccccc2)c(OC)c1 (stereo partly drawn)	n	n	x	n	x	n
Cc1ccccc1N=C1SCCN1C(=O)CN1C(=O)NC2(CCCC2)C1=O	n	n	n	n	n	n
CCOC(=O)C1CCCCN1C(=O)[C@@H]1CC=C[C@@H]2CCN(c3ccccc3)C(=O)[C@@H]21 (stereo partly drawn)	n	n	x	x	x	n
O=C(c1ccncc1)N1CC[C@H]2[C@H](CCCN2Cc2cc(F)cc(F)c2)C1	n	n	x	n	x	n
COCCN=C1Sc2ccccc2[C@@H]2C[C@H]3[C@H](CON3C)CN12	24.2	n	x	n	n	n
COc1ccc2nc(Nc3sc4c(c3C(N)=O)CCCC4)sc2c1	45	n	n	n	n	n

Screening results as filed in PubChem.
